# Reference: ChEMBL document CHEMBL4196177, “Synthesis, Evaluation, and Structure-Activity Relationship Study of Lanosterol Derivatives To Reverse Mutant-Crystallin-Induced Protein Aggregation” (J Med Chem, 2018)
# Residue numbers refer to the chain shown, from its start. Calls of active or inactive are those of the source. The calls are words filed in the database; no cut-off is given here.
# Key:
# [1] = test system: T1, Alpha-crystallin A chain (Homo sapiens), P02489 [R116C]; test: Induction of redissolving of aggregated alpha-crystallin A R116C mutant (unknown origin) at 200 uM incubated for 24 hrs by transmission-electron-microscopy
# T1 sequence (whole entry): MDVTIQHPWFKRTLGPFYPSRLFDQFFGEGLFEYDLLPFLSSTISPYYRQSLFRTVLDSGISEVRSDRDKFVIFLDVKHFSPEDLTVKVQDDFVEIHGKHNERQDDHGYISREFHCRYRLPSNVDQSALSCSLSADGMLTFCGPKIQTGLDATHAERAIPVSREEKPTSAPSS
# Outline: (§1)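 Pre-formed amyloid-like fibrils of mutant crystallin proteins were treated with compounds in liposomes or with a liposome vehicle. Fibrillar structures were then examined by negative-stain transmission electron microscopy.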
# [2] = target: T2, Alpha-crystallin B chain (Homo sapiens, UniProt P02511, R120G); test: Inhibition of alpha-crystallin B R120G mutant (unknown origin)-induced intracellular protein aggregation expressed in human HeLa cells or HLE-B3 cells incubated for 6 to 8 hrs by fluorescence microscopy relative to untreated control; format: cell-based
# [3] = test system: T3, Alpha-crystallin A chain (Homo sapiens), P02489 [R116H]; test: Induction of redissolving of aggregated alpha-crystallin A R116H mutant (unknown origin) at 200 uM incubated for 24 hrs by transmission-electron-microscopy; outline: as §1
# T3 sequence (whole entry): T1 sequence (whole entry) with C116H
# [4] = test system: T4, Alpha-crystallin A chain (Homo sapiens), P02489 [Y118D]; test: Induction of redissolving of aggregated alpha-crystallin A Y118D mutant (unknown origin) at 200 uM incubated for 24 hrs by ThT-fluorescence based assay
# T4 sequence (whole entry): T1 sequence (whole entry) with C116R, Y118D
# Outline: (§2)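 Purified mutant crystallin proteins, pre-formed into amyloid-like fibrils, were treated with compounds delivered in liposomes, with a liposome-only vehicle control. Redissolution was read as thioflavin T (ThT) fluorescence, n = 3.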
# [5] = test system: T5, Gamma-crystallin D (Homo sapiens), P07320 [W43R]; test: Induction of redissolving of aggregated gamma-crystallin D W43R mutant (unknown origin) at 200 uM incubated for 24 hrs by ThT-fluorescence based assay; outline: as §2
# T5 sequence (whole entry): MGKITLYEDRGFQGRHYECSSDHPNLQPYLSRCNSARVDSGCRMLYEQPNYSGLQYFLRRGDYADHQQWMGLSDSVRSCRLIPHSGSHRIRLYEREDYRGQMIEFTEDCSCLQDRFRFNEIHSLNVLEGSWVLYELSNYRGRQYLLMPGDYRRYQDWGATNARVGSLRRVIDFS
# [6] = test system: T6, Beta-crystallin B2 (Homo sapiens), P43320 [R188H]; test: Induction of redissolving of aggregated beta-crystallin B2 R188H mutant (unknown origin) at 200 uM incubated for 24 hrs by transmission-electron-microscopy; outline: as §1
# T6 sequence (whole entry): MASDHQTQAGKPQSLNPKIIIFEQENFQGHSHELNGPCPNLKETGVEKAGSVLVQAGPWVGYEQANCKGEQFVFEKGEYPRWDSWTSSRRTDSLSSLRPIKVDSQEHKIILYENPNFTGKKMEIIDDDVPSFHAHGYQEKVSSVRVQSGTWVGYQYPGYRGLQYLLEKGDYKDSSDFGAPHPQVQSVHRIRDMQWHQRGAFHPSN
# [7] = test system: T7, Gamma-crystallin C (Homo sapiens), P07315 [G129C]; test: Induction of redissolving of aggregated gamma-crystallin C G129C mutant (unknown origin) at 200 uM incubated for 24 hrs by ThT-fluorescence based assay; outline: as §2
# T7 sequence (whole entry): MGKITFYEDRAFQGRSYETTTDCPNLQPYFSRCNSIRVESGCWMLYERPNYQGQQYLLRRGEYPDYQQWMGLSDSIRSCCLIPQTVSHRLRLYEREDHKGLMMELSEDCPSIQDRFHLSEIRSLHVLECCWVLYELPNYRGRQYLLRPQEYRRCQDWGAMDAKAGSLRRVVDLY
# [8] = test system: T8, Alpha-crystallin B chain (Homo sapiens), P02511 [R120G]; test: Induction of redissolving of aggregated alpha-crystallin B R120G mutant (unknown origin) at 200 uM incubated for 24 hrs by ThT-fluorescence based assay; outline: as §2
# T8 sequence (whole entry): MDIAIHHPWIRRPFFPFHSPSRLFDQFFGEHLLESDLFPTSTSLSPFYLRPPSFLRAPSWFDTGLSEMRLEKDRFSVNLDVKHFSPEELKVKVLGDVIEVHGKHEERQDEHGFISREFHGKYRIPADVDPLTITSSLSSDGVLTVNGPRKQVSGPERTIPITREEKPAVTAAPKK
# [9] = test system: T1, Alpha-crystallin A chain (Homo sapiens), P02489 [R116C]; test: Induction of redissolving of aggregated alpha-crystallin A R116C mutant (unknown origin) at 200 uM incubated for 24 hrs by ThT-fluorescence based assay; outline: as §2
# [10] = test system: T4, Alpha-crystallin A chain (Homo sapiens), P02489 [Y118D]; test: Induction of redissolving of aggregated alpha-crystallin A Y118D mutant (unknown origin) at 200 uM incubated for 24 hrs by transmission-electron-microscopy; outline: as §1
# [11] = target: T2, Alpha-crystallin B chain; test: Induction of redissolving of aggregated alpha-crystallin B R120G mutant (unknown origin) incubated for 24 hrs by ThT-fluorescence based assay
# Outline: (§3)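 Dose–response EC50 for redissolving pre-formed amyloid-like fibrils of αA Y118D or αB R120G crystallin. Compounds were delivered in liposomes and the read-out was thioflavin T fluorescence.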
# [12] = target: Alpha-crystallin A chain (Homo sapiens, UniProt P02489, Y118D); test: Induction of redissolving of aggregated alpha-crystallin A Y118D mutant (unknown origin) incubated for 24 hrs by ThT-fluorescence based assay; outline: as §3
# Sequence of Alpha-crystallin A chain (P02489 whole entry Y118D): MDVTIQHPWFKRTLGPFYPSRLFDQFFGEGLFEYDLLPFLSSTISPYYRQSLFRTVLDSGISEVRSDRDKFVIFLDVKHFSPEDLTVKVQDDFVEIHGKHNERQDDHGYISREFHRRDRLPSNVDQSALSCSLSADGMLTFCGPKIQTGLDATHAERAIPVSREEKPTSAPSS
EC50 [2],SMILES,Activity [1],Activity [3],Activity [4],Activity [5],Activity [6],Activity [7],Activity [8],Activity [9],Activity [10],EC50 [11],EC50 [12]
Not Active,C[C@H](CCCC(C)(C)O)[C@H]1CC[C@@]2(C)[C@@]34CC[C@H]5C(C)(C)/C(=N/O)CC[C@]5(C)[C@]3(CC[C@]12C)O4,inactive,inactive,inactive,inactive,inactive,inactive,inactive,inactive,inactive,,
,C[C@H](CCCC(C)(C)O)[C@H]1CC[C@@]2(C)C3=C(CC[C@]12C)[C@@]1(C)CC[C@H](O)C(C)(C)[C@@H]1CC3,Active,Active,Active,Active,Active,Active,Active,Active,Active,3120 nM,35.6 nM
